# In ChEMBL document CHEMBL1125642, “Fluorocarbocyclic nucleosides: synthesis and antiviral activity of 2'- and 6'-fluorocarbocyclic 2'-deoxy guanosines” (1991):
# Columns and labels:
# Human alphaherpesvirus 2 [1] = experiment: In vivo efficacy of compound against HSV-2 strain A133 in the mouse system model was measured at 6.25 dose(mg/kg), activity expressed as Survivors counted on day 21; 5/5; type: functional
# How it was run: (§1)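 Female albino mice (15-18 g) were challenged ip with 0.2 mL virus suspension at (5-15) × LD50. Starting 1 h later, they were dosed sc (0.2 mL, saline) twice daily for 4 days. Doses were the maximum tolerated dose and serial dilutions of it. Groups had 5-10 mice. Survivors were counted on day 21, and ED50 (mg/kg per dose) came from logit transformation (Litchfield–Wilcoxon).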
# Human alphaherpesvirus 2 [2] = experiment: In vivo efficacy of compound against HSV-2 strain A133 in the mouse system model was measured at 0.8 dose(mg/kg), activity expressed as Survivors counted on day 21; 2/5; type: functional; how it was run: as §1
# Human alphaherpesvirus 2 [3] = experiment: Compound was measured for the inhibition of HSV-2 strain A133 in the mouse system model at 3.1 dose(mg/kg); type: functional; how it was run: as §1
# Human alphaherpesvirus 2 [4] = experiment: Concentration required to inhibit HSV-2 strain 186 cytopathic effect by 50% was measured by plaque reduction assay; type: functional; settings: for IC50: Human alphaherpesvirus 2, read-out: ID50 (the source's name)
# How it was run: (§2)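 Plaque reduction in confluent Vero monolayers infected with 30-40 PFU of HSV-1 KOS or HSV-2 186, with 1 h adsorption at 37 °C. Cells were then overlaid with maintenance medium containing 0.75% carboxymethylcellulose and a range of compound concentrations. After 2 days at 37 °C, cells were fixed and stained and plaques counted. ID50 is the concentration giving 50% plaque reduction.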
# Human alphaherpesvirus 2 [5] = experiment: In vivo efficacy of compound against HSV-1 strain A133 in the mouse system model was measured at 1.6 dose(mg/kg), activity expressed as Survivors counted on day 21; 4/5; type: functional; how it was run: as §1
# Human alphaherpesvirus 2 [6] = experiment: In vivo efficacy of compound against HSV-2 strain A133 in the mouse system model was measured at 0.4 dose(mg/kg), activity expressed as Survivors counted on day 21; 0/5; type: functional; how it was run: as §1
# Human alphaherpesvirus 2 [7] = experiment: In vivo efficacy of compound against HSV-2 strain A133 in the mouse system model was measured at 3.1 dose(mg/kg), activity expressed as Survivors counted on day 21; 4/5; type: functional; how it was run: as §1
# Human alphaherpesvirus 1 [8] = experiment: In vivo efficacy of compound against HSV-1 strain A133 in the mouse system model was measured at 1.6 dose(mg/kg), activity expressed as Survivors counted on day 21; 2/5; type: functional; how it was run: as §1
# Human alphaherpesvirus 1 [9] = experiment: In vivo efficacy of compound against HSV-1 strain A133 in the mouse system model was measured at 3.1 dose(mg/kg), activity expressed as Survivors counted on day 21; 4/5; type: functional; how it was run: as §1
# Human alphaherpesvirus 1 [10] = experiment: Concentration required to inhibit HSV-1 strain KOS cytopathic effect by 50% was measured by plaque reduction assay; type: functional; settings: for IC50: Human alphaherpesvirus 1, read-out: ID50 (the source's name); how it was run: as §2
# Human alphaherpesvirus 1 [11] = experiment: In vivo efficacy of compound against HSV-1 strain A133 in the mouse system model was measured at 0.1 dose(mg/kg), activity expressed as Survivors counted on day 21; 0/5; type: functional; how it was run: as §1
# Human alphaherpesvirus 1 [12] = experiment: In vivo efficacy of compound against HSV-1 strain A133 in the mouse system model was measured at 0.4 dose(mg/kg), activity expressed as Survivors counted on day 21; 2/5; type: functional; how it was run: as §1
# Human alphaherpesvirus 1 [13] = experiment: Compound was measured for the inhibition of HSV-1 strain A133 in the mouse system model at 1.6 dose(mg/kg); type: functional; how it was run: as §1
# Vero = experiment: Cytotoxicity was evaluated by measuring the dose affecting 50% of mock-infected Vero monolayers; type: functional; settings: Chlorocebus sabaeus, read-out: ID50 (the source's name)
# How it was run: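 Mock-infected confluent Vero monolayers were incubated with compound for 48 h at 37 °C and examined microscopically. Gross changes in staining, cell number or morphology were scored. The value is the dose affecting 50% of the monolayer.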
# Human alphaherpesvirus 2 [14] = experiment: In vivo efficacy of compound against HSV-2 strain A133 in the mouse system model was measured at 6.25 dose(mg/kg), activity expressed as Survivors counted on day 21; […]; type: functional; how it was run: as §1
# Human alphaherpesvirus 2 [15] = experiment: In vivo efficacy of compound against HSV-2 strain A133 in the mouse system model was measured at 0.025 dose(mg/kg), activity expressed as Survivors counted on day 21; 0/10; type: functional; how it was run: as §1
# Human alphaherpesvirus 1 [16] = experiment: In vivo efficacy of compound against HSV-1 strain A133 in the mouse system model was measured at 3.1 dose(mg/kg), activity expressed as Survivors counted on day 21; 10/10; type: functional; how it was run: as §1
# Human alphaherpesvirus 1 [17] = experiment: In vivo efficacy of compound against HSV-1 strain A133 in the mouse system model was measured at 0.012 dose(mg/kg), activity expressed as Survivors counted on day 21; 1/10; type: functional; how it was run: as §1
# Human alphaherpesvirus 1 [18] = experiment: In vivo efficacy of compound against HSV-1 strain A133 in the mouse system model was measured at 0.05 dose(mg/kg), activity expressed as Survivors counted on day 21; 1/10; type: functional; how it was run: as §1
# Human alphaherpesvirus 1 [19] = experiment: In vivo efficacy of compound against HSV-1 strain A133 in the mouse system model was measured at 0.2 dose(mg/kg), activity expressed as Survivors counted on day 21; 4/10; type: functional; how it was run: as §1
# Human alphaherpesvirus 1 [20] = experiment: In vivo efficacy of compound against HSV-1 strain A133 in the mouse system model was measured at 0.8 dose(mg/kg), activity expressed as Survivors counted on day 21; 10/10; type: functional; how it was run: as §1
# Human alphaherpesvirus 1 [21] = experiment: Compound was measured for the inhibition of HSV-1 strain A133 in the mouse system model at 0.2 dose(mg/kg); type: functional; how it was run: as §1
# Human alphaherpesvirus 2 [22] = experiment: Compound was measured for the inhibition of HSV-2 strain A133 in the mouse system model at 0.7 dose(mg/kg); type: functional; how it was run: as §1
# Human alphaherpesvirus 2 [23] = experiment: In vivo efficacy of compound against HSV-2 strain CT in the mouse system model was measured at 0.1 dose(mg/kg), activity expressed as Survivors counted on day 21; 2/10
# Human alphaherpesvirus 2 [24] = experiment: In vivo efficacy of compound against HSV-2 strain CT in the mouse system model was measured at 0.7 dose(mg/kg), activity expressed as Survivors counted on day 21; 2/10
# Human alphaherpesvirus 2 [25] = experiment: In vivo efficacy of compound against HSV-2 strain CT in the mouse system model was measured at 1.6 dose(mg/kg), activity expressed as Survivors counted on day 21; 7/10
# Human alphaherpesvirus 2 [26] = experiment: In vivo efficacy of compound against HSV-2 strain A133 in the mouse system model was measured at 50 dose(mg/kg), activity expressed as Survivors counted on day 21; 1/5; type: functional; how it was run: as §1
# Human alphaherpesvirus 2 [27] = experiment: In vivo efficacy of compound against HSV-2 strain A133 in the mouse system model was measured at 6.25 dose(mg/kg), activity expressed as Survivors counted on day 21; type: functional; how it was run: as §1
# Human alphaherpesvirus 2 [28] = experiment: Compound was measured for the inhibition of HSV-2 strain A133 in the mouse system model at 25 dose(mg/kg); type: functional; how it was run: as §1
# Human alphaherpesvirus 1 [29] = experiment: In vivo efficacy of compound against HSV-1 strain A133 in the mouse system model was measured at 25 dose(mg/kg), activity expressed as Survivors counted on day 21; 2/5; type: functional; how it was run: as §1
# Human alphaherpesvirus 1 [30] = experiment: In vivo efficacy of compound against HSV-1 strain A133 in the mouse system model was measured at 6.25 dose(mg/kg), activity expressed as Survivors counted on day 21; 0/10; type: functional; how it was run: as §1
# Human alphaherpesvirus 1 [31] = experiment: In vivo efficacy of compound against HSV-1 strain A133 in the mouse system model was measured at 100 dose(mg/kg), activity expressed as Survivors counted on day 21; 3/5; type: functional; how it was run: as §1
# Human alphaherpesvirus 1 [32] = experiment: In vivo efficacy of compound against HSV-1 strain A133 in the mouse system model was measured at 100 dose(mg/kg), activity expressed as Survivors counted on day 21; 8/10; type: functional; how it was run: as §1
# Human alphaherpesvirus 1 [33] = experiment: In vivo efficacy of compound against HSV-1 strain A133 in the mouse system model was measured at 25 dose(mg/kg), activity expressed as Survivors counted on day 21; 1/10; type: functional; how it was run: as §1
# Human alphaherpesvirus 1 [34] = experiment: Compound was measured for the inhibition of HSV-1 strain A133 in the mouse system model at 25 dose(mg/kg); type: functional; how it was run: as §1
# Human alphaherpesvirus 1 [35] = experiment: In vivo efficacy of compound against HSV-1 strain A133 in the mouse system model was measured at 6.25 dose(mg/kg), activity expressed as Survivors counted on day 21; 0/5; type: functional; how it was run: as §1
# Human alphaherpesvirus 2 [36] = experiment: In vivo efficacy of compound against HSV-2 strain CT in the mouse system model was measured at 100dose(mg/kg), activity expressed as Survivors counted on day 21; 2/5
# Human alphaherpesvirus 2 [37] = experiment: In vivo efficacy of compound against HSV-2 strain CT in the mouse system model was measured at 25 dose(mg/kg), activity expressed as Survivors counted on day 21; 3/5
# Human alphaherpesvirus 2 [38] = experiment: In vivo efficacy of compound against HSV-2 strain CT in the mouse system model was measured at 25 dose(mg/kg), activity expressed as Survivors counted on day 21; 2/10
# Human alphaherpesvirus 2 [39] = experiment: In vivo efficacy of compound against HSV-2 strain CT in the mouse system model was measured at 100 dose(mg/kg), activity expressed as Survivors counted on day 21; 7/10
structure (smiles),measurement,setting,value
"Nc1nc(O)c2ncn(C3CC(O)C(CO)C3F)c2n1 (single isomer, unassigned; (+))",Survivors,Human alphaherpesvirus 2 [1],5
same,Survivors,Human alphaherpesvirus 2 [2],2
same,ED50,Human alphaherpesvirus 2 [3],1.1 mg/kg
same,ID50,Human alphaherpesvirus 2 [4],0.77 µg/mL
same,Survivors,Human alphaherpesvirus 2 [5],4
same,Survivors,Human alphaherpesvirus 2 [6],0
same,Survivors,Human alphaherpesvirus 2 [7],4
same,Survivors,Human alphaherpesvirus 1 [8],2
same,Survivors,Human alphaherpesvirus 1 [9],4
same,ID50,Human alphaherpesvirus 1 [10],0.16 µg/mL
same,Survivors,Human alphaherpesvirus 1 [11],0
same,Survivors,Human alphaherpesvirus 1 [12],2
same,ED50,Human alphaherpesvirus 1 [13],0.97 mg/kg
same,IC50,Vero,> 300 µg/mL
Nc1nc2c(ncn2[C@@H]2C[C@H](CO)[C@@H](O)[C@@H]2F)c(=O)[nH]1,Survivors,Human alphaherpesvirus 2 [14],9
same,IC50,Human alphaherpesvirus 2 [4],0.05 µg/mL
same,Survivors,Human alphaherpesvirus 2 [15],0
same,Survivors,Human alphaherpesvirus 1 [16],10
same,IC50,Human alphaherpesvirus 1 [10],0.006 µg/mL
same,Survivors,Human alphaherpesvirus 1 [17],1
same,Survivors,Human alphaherpesvirus 1 [18],1
same,Survivors,Human alphaherpesvirus 1 [19],4
same,Survivors,Human alphaherpesvirus 1 [20],10
same,ED50,Human alphaherpesvirus 1 [21],0.2 mg/kg
same,IC50,Vero,> 300 µg/mL
same,ED50,Human alphaherpesvirus 2 [22],0.8 mg/kg
same,Survivors,Human alphaherpesvirus 2 [23],2
same,Survivors,Human alphaherpesvirus 2 [24],2
same,Survivors,Human alphaherpesvirus 2 [25],7
Nc1nc(O)c2ncn([C@@H]3O[C@H](CO)[C@@H](O)[C@@H]3F)c2n1 [F-ARAG],IC50,Human alphaherpesvirus 2 [4],19 µg/mL
same,IC50,Human alphaherpesvirus 1 [10],5 µg/mL
same,IC50,Vero,> 100 µg/mL
"Nc1nc(O)c2ncn(C3CC(O)C(CO)C3F)c2n1 (single isomer, unassigned; (-))",ID50,Human alphaherpesvirus 2 [4],155 µg/mL
same,ID50,Human alphaherpesvirus 1 [10],15 µg/mL
Nc1nc2c(ncn2COCCO)c(=O)[nH]1 [ACYCLOVIR],Survivors,Human alphaherpesvirus 2 [26],1
same,Survivors,Human alphaherpesvirus 2 [27],0
same,ED50,Human alphaherpesvirus 2 [28],58 mg/kg
same,IC50,Human alphaherpesvirus 2 [4],0.6 µg/mL
same,Survivors,Human alphaherpesvirus 1 [29],2
same,Survivors,Human alphaherpesvirus 1 [30],0
same,IC50,Human alphaherpesvirus 1 [10],0.2 µg/mL
same,Survivors,Human alphaherpesvirus 1 [31],3
same,Survivors,Human alphaherpesvirus 1 [32],8
same,Survivors,Human alphaherpesvirus 1 [33],1
same,ED50,Human alphaherpesvirus 1 [34],~50 mg/kg
same,ED50,"Human alphaherpesvirus 1 [34]; Human alphaherpesvirus 1, read-out: ED50",58 mg/kg
same,Survivors,Human alphaherpesvirus 1 [35],0
same,IC50,Vero,> 300 µg/mL
same,Survivors,Human alphaherpesvirus 2 [36],2
same,Survivors,Human alphaherpesvirus 2 [37],3
same,Survivors,Human alphaherpesvirus 2 [38],2
same,Survivors,Human alphaherpesvirus 2 [39],7
Nc1nc2c(ncn2[C@@H]2C[C@H](CO)[C@@H](O)[C@H]2F)c(=O)[nH]1,IC50,Human alphaherpesvirus 2 [4],70 µg/mL
same,IC50,Human alphaherpesvirus 1 [10],2.35 µg/mL
same,IC50,Vero,> 300 µg/mL
Nc1nc(O)c2ncn([C@@H]3C[C@H](CO)[C@@H](O)C3)c2n1,IC50,Human alphaherpesvirus 2 [4],0.44 µg/mL
same,IC50,Human alphaherpesvirus 1 [10],0.06 µg/mL
same,IC50,Vero,300 µg/mL
